From ChEMBL document CHEMBL4673255, “Acylated 1H-1,2,4-Triazol-5-amines Targeting Human Coagulation Factor XIIa and Thrombin: Conventional and Microscale Synthesis, Anticoagulant Properties, and Mechanism of Action” (J Med Chem, 2020)

Key:
[1] = Inhibition of porcine trypsin using Z-Gly-Gly-Arg-AMC as fluorogenic substrate measured at 1 min interval for 1 hr by fluorometric assay; parameters: species or system Sus scrofa
Blood [2] = experiment: Effect on blood coagulation in human blood assessed as increase in prothrombin time at 300 uM incubated for 3 mins followed by CaCl2 addition by PT reagent based assay relative to control; type: ADME, tissue-based; conditions: 0.05 h
How it was run: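 Clotting was started with PT reagent already containing CaCl2, prewarmed to 37 °C, and clotting time was recorded. Increase is given relative to DMSO; at least triplicate, mean ± SD.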

Prothrombin [3] = target: T1, Prothrombin (Homo sapiens, UniProt P00734); experiment: Inhibition of human coagulation factor alpha-thrombin using Boc-Val-Pro-Arg-AMC as fluorogenic substrate measured at 1 min interval for 1 hr by fluorometric assay
Blood [4] = experiment: Anticoagulant activity in human blood assessed as increase in activated partial thromboplastin time at 300 uM incubated for 1 min by aPTT reagent based assay relative to control; type: functional
How it was run: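 Compounds were tested at 300 µM, and the increase was expressed relative to DMSO. The doubling concentration (EC2×) is the concentration prolonging aPTT twofold. At least triplicate, mean ± SD.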

[5] = target: T2, Coagulation factor XII (Homo sapiens) (UniProt P00748); experiment: Inhibition of human coagulation factor XIIA in presence of Boc-Gln-Gly-Arg-AMC as fluorogenic substrate at 1 uM measured at 1 min interval for 1 hr by fluorometric assay relative to control
T2 sequence (whole entry): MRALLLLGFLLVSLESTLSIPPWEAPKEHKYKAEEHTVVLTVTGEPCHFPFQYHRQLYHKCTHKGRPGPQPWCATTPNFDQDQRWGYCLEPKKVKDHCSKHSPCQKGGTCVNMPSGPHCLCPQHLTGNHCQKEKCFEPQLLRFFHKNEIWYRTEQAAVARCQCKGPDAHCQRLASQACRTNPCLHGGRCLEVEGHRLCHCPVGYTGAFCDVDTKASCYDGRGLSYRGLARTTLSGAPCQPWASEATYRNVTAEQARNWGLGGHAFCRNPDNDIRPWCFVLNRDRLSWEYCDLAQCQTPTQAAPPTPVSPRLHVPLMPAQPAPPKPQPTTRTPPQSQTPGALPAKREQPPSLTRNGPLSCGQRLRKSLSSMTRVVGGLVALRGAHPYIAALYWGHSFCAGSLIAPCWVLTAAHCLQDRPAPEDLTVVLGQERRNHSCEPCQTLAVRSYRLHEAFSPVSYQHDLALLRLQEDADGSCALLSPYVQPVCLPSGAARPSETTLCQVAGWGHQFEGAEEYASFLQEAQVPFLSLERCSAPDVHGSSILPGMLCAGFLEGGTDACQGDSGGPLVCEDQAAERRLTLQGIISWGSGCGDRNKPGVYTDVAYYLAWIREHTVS
How it was run: (§1)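 Screening of crude microscale amide-coupling products. Conversion was measured by 1H NMR and product content normalised to 76 µmol/L in DMSO, then tested at 1 µM and 100 nM in the fluorogenic FXIIa or thrombin assay. A 0-conversion reaction served as blank. Percent inhibition is from triplicates.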

Coagulation factor XII = target: T3, Coagulation factor XII (Homo sapiens, UniProt P00748); experiment: Inhibition of human coagulation factor XIIA using Boc-Gln-Gly-Arg-AMC as fluorogenic substrate measured at 1 min interval for 1 hr by fluorometric assay
T3 sequence (P00748 whole entry): T2 sequence (whole entry)

Coagulation factor X = Coagulation factor X (Homo sapiens, UniProt P00742); experiment: Inhibition of human coagulation factor Xa using Boc-Ile-Glu-Gly-Arg-AMC as fluorogenic substrate measured at 1 min interval for 1 hr by fluorometric assay
[6] = target: Urokinase-type plasminogen activator (Homo sapiens, UniProt P00749); experiment: Inhibition of human uPA using Tos-Gly-Pro-Arg-AMC as fluorogenic substrate measured at 1 min interval for 1 hr by fluorometric assay
Plasma [7] = experiment: (§2) Anticoagulant activity in human platelet-rich plasma assessed as reduction in TF-induced thrombin generation by measuring amplitude of thrombin peak at 100 uM preincubated for 15 mins followed by TF addition by Z-Gly-Gly-Arg-AMC substrate based calibrated automated thrombography (reference value: 63 +/- 3.7 AU/L); type: functional; conditions: 0.25 h
How it was run: (§3)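 Tissue-factor-triggered homogeneous thrombin generation followed by fluorogenic substrate cleavage. Read-outs: clotting time (T1/2), peak amplitude (Amax, AU/L), time to peak (Tmax) and ETP (AU·min/L). DMSO and buffer served as controls. n = 3, mean ± SD.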

Plasma kallikrein = Plasma kallikrein (Homo sapiens, UniProt P03952); experiment: Inhibition of human kallikrein using Mes-dArg-Pro-Arg-AMC as fluorogenic substrate measured at 1 min interval for 1 hr by fluorometric assay
Plasma [8] = experiment: as §2, with “endogenous” for “amplitude of”, “potential” for “peak”, “1203” for “63”, “44 AU.min/L)” for “3.7 AU/L)”; type: functional; conditions: 0.25 h; how it was run: as §3
Plasma [9] = experiment: (§4) Anticoagulant activity in human platelet-rich plasma assessed as reduction in TF-induced thrombin generation by measuring half life of clotting time at 100 uM preincubated for 15 mins followed by TF addition by Z-Gly-Gly-Arg-AMC substrate based calibrated automated thrombography (Rvb= 3 +/- 0.5 min); type: functional, cell-free; how it was run: as §3
Plasminogen = Plasminogen (Homo sapiens, UniProt P00747); experiment: Inhibition of human plasmin using Mes-dArg-Phe-Arg-AMC as fluorogenic substrate measured at 1 min interval for 1 hr by fluorometric assay
Coagulation factor XI = Coagulation factor XI (Homo sapiens, UniProt P03951); experiment: Inhibition of human coagulation factor XIA using Mes-dArg-Pro-Arg-AMC as fluorogenic substrate measured at 1 min interval for 1 hr by fluorometric assay
Plasma [10] = experiment: as §4, with “Tmax” for “half life”, “(reference value: 8.1” for “(Rvb= 3”, “0.6” for “0.5”; type: functional, cell-free; how it was run: as §3
Homo sapiens = organism: Homo sapiens; experiment: Selectivity index, ratio of IC50 for inhibition of human coagulation factor alpha-thrombin using Boc-Val-Pro-Arg-AMC as fluorogenic substrate to IC50 for inhibition of human coagulation factor XIIA using Boc-Gln-Gly-Arg-AMC as fluorogenic substrate incubated for 1 hr by fluorometric assay
[11] = target: T2, Coagulation factor XII (Homo sapiens); experiment: Binding affinity to human plasma coagulation factor XIIA assessed as compound-adduct formation by measuring change in molecular mass at molar ratio of 1:20 measured after 4 mins by SEC/ESI-TOF mass spectra analysis; type: cell-free
How it was run: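 β-FXIIa incubated with inhibitor at a 1:20 molar ratio, then size-exclusion chromatography coupled to ESI-MS to measure the mass of enzyme–inhibitor complexes. Further runs checked complex stability to probe reversibility.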

[12] = target: T2, Coagulation factor XII (Homo sapiens); experiment: Inhibition of human coagulation factor XIIA using Boc-Gln-Gly-Arg-AMC as fluorogenic substrate at 100 nM measured at 1 min interval for 1 hr by fluorometric assay relative to control; how it was run: as §1
Prothrombin [13] = target: T1, Prothrombin; experiment: Inhibition of human coagulation factor thrombin using Boc-Val-Pro-Arg-AMC as fluorogenic substrate at 100 nM measured at 1 min interval for 1 hr by fluorometric assay relative to control; how it was run: as §1

Sequence of Coagulation factor X (P00742 41-179 limits assumed): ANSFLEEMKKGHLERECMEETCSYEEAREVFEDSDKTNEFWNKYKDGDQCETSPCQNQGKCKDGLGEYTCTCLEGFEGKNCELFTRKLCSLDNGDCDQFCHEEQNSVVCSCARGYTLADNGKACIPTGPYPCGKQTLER
Sequence of Coagulation factor X (P00742 235-488 limits assumed): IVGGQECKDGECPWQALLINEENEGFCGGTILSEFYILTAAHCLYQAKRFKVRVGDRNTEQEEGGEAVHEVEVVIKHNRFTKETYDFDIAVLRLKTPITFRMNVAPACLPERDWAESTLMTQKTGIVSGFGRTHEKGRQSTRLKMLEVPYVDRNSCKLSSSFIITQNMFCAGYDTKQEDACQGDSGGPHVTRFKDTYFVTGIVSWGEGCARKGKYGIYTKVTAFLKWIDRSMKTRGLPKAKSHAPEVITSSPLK
Sequence of Coagulation factor XI (P03951 19-387 limits assumed): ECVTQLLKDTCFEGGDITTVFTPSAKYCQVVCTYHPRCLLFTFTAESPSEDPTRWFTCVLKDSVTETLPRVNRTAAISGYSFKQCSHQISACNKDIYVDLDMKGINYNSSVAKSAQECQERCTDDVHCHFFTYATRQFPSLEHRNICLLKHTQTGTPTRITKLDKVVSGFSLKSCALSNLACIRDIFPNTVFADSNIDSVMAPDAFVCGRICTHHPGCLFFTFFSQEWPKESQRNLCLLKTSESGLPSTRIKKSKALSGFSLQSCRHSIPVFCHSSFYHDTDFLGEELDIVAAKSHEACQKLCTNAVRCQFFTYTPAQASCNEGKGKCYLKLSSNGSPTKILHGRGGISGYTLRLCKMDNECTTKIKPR
Sequence of Coagulation factor XI (P03951 388-625 limits assumed): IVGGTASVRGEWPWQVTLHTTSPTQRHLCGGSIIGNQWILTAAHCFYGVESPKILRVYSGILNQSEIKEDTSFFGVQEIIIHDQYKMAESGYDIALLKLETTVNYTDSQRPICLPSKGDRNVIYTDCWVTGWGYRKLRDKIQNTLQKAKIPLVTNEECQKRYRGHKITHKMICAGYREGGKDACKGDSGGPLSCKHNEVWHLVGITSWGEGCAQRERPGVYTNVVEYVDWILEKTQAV
Sequence of Plasminogen (P00747 97-580 limits assumed): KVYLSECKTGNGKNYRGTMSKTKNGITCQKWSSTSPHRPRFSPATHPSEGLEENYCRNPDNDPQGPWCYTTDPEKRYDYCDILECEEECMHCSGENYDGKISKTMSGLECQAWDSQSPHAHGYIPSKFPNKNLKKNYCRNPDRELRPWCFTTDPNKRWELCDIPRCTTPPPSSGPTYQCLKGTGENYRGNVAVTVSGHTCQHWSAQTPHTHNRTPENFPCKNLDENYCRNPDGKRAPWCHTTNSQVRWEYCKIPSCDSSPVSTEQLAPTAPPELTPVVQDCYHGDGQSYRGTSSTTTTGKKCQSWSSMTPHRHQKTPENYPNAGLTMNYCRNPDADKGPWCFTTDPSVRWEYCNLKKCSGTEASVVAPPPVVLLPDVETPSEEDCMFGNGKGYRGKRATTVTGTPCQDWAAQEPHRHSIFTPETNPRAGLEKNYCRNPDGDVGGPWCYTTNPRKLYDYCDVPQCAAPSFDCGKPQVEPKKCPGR
Sequence of Plasminogen (P00747 581-810 limits assumed): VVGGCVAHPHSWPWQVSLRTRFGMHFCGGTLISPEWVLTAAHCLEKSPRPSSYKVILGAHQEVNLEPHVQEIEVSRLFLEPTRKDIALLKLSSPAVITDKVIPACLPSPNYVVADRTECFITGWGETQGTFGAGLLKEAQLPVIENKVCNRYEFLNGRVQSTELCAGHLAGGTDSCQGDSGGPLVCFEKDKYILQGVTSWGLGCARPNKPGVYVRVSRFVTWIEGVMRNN
Sequence of Plasma kallikrein (P03952 20-390 limits assumed): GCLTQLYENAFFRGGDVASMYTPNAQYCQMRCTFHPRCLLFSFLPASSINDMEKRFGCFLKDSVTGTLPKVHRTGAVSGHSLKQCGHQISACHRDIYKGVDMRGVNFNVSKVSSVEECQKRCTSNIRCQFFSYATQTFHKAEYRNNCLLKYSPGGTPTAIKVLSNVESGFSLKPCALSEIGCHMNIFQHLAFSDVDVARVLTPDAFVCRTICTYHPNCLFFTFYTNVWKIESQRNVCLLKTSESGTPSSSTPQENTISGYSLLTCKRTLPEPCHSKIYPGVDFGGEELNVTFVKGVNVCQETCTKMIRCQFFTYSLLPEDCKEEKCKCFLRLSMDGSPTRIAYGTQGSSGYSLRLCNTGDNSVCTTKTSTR
Sequence of Plasma kallikrein (P03952 391-638 limits assumed): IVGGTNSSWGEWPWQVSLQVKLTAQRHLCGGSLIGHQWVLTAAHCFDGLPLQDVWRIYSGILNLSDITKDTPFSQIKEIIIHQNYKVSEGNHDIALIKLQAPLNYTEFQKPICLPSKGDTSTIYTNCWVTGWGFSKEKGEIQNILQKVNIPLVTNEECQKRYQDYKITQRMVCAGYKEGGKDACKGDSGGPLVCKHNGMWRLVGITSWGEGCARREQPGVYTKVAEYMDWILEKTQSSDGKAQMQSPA

Row | SMILES | IC50 [1] [µM] | Activity (Blood [2]) [%] | IC50 (Prothrombin [3]) [µM] | Activity (Blood [4]) [%] | inhibition [5] [%] | IC50 (Coagulation factor XII) [µM] | IC50 (Coagulation factor X) [µM] | also measured
1 | Nc1nc(-c2ccccn2)nn1C(=O)c1ccc(C(F)(F)F)cc1 | > 5 | 8 | 4.57 | 40 | 14 | 3.21 | > 5 | 
2 | Nc1nc(Nc2cccnc2)nn1C(=O)c1ccccc1 | > 5 | 2 | > 8 | 1 |  | > 5 | > 5 | 
3 | Nc1nc(-c2ccccc2)nn1C(=O)c1ccccc1 | > 5 | 5 | 1.24 | 29 |  | 0.539 | > 5 | 
4 | Nc1nc(-c2ccccn2)nn1C(=O)c1cccnc1 | > 5 |  | 0.494 |  | 43 | 1.61 | > 5 | 
5 | Nc1n[nH]c(-c2ccccn2)n1 | > 5 |  | > 5 |  |  | > 5 | > 5 | 
6 | Cc1ccc(C(=O)n2nc(-c3ccccn3)nc2N)cc1C | > 5 | 48 | 0.057 | 227 | 92 | 0.091 | > 5 | IC50 [6]: 2.94 µM; Activity (Plasma [7]): 16.9 AU/L; IC50 (Plasma kallikrein): > 5 µM; Activity (Plasma [8]): 370 AU.min/L; T1/2 (Plasma [9]): 3.8 min; IC50 (Plasminogen): 25.8 µM; IC50 (Coagulation factor XI): > 5 µM; Tmax (Plasma [10]): 8.8 min
7 | Nc1nc(-c2ccccn2)nn1C(=O)C1CCOCC1 | > 5 |  | > 5 |  | 1 | 12.1 | > 5 | 
8 | Nc1nc(-c2ccccn2)nn1C(=O)c1ccc(Br)cc1 | > 5 | 16 | 0.239 | 119 | 58 | 0.793 | > 5 | 
9 | Nc1nc(-c2ccccn2)nn1C(=O)c1ccc([N+](=O)[O-])cc1 |  | 3 | > 5 | 35 | 29 | 5.93 | > 5 | 
10 | Nc1nc(-c2ccccn2)nn1C(=O)Cc1ccccc1 | > 5 |  | 0.509 |  | 87 | 0.21 | > 5 | 
11 | Nc1nc(-c2ccncc2)nn1C(=O)C1CCCCC1 | > 5 | 7 | > 5 | 10 |  | > 1 | > 5 | 
12 | Nc1nc(-c2ccccn2)nn1C(=O)C1CCCCC1 | > 5 |  | > 5 |  | 11 | > 1 | > 5 | 
13 | Nc1nc(-c2ccccn2)nn1C(=O)CNC(=O)c1ccccc1 | > 5 | 3 | > 132 | -2 | 20 | 13.2 | > 5 | 
14 | Cc1cccc(C(=O)n2nc(-c3ccccn3)nc2N)c1 | > 5 | 12 | 0.086 | 124 | 83 | 0.093 | > 5 | 
15 | Cc1ccc(S(=O)(=O)n2nc(-c3ccncc3)nc2N)cc1 | > 5 | 2 | > 5 | 5 |  | > 1 | > 5 | 
16 | Nc1nc(-c2ccccn2)nn1C(=O)c1ccc(F)cc1 | > 5 | 8 | 0.481 | 78 | 79 | 0.306 | > 5 | 
17 | CCc1ccc(C(=O)n2nc(-c3ccccn3)nc2N)cc1 | > 5 | 6 | 0.308 | 114 | 85 | 0.162 | > 5 | 
18 | Nc1nc(-c2ccccn2)nn1C(=O)c1ccc(NC(=O)C(F)(F)F)cc1 | > 5 |  | 3.39 |  | 89 | 0.142 | > 5 | Ratio IC50 (Homo sapiens): 24
19 | COc1ccc(C(=O)n2nc(-c3ccccn3)nc2N)cc1 | > 5 | 14 | 0.329 | 108 | 80 | 0.291 | > 5 | 
20 | Nc1nc(-c2ccccn2)nn1C(=O)/C=C/c1ccccc1 | > 5 |  | 1.56 |  | 21 | 9.82 | > 5 | 
21 | [H]/N=C(/N)c1ccc(NCc2nc3cc(C(=O)N(CCC(=O)O)c4ccccn4)ccc3n2C)cc1 [DABIGATRAN] |  | 539 |  |  |  | > 33 |  | 
22 | Nc1n[nH]c(-c2ccccc2)n1 | > 5 |  | > 5 |  |  | > 5 | > 5 | 
23 | Nc1nc(-c2ccccn2)nn1C(=O)[C@H]1CCCc2ccccc21 | > 5 | 7 | 0.421 | 67 | 96 | 0.134 | > 5 | Activity [11]: 158 Da; inhibition [12]: 70%; inhibition (Prothrombin [13]): 6%
24 | Nc1nc(-c2ccccn2)nn1C(=O)c1ccco1 | > 5 |  | 1.77 |  | 54 | 0.968 | > 5 | 
25 | Nc1nc(-c2ccncc2)nn1C(=O)c1ccccc1 | > 5 | 2 | 0.962 | 80 |  | 0.106 | > 5 | 
26 | CCOc1ccc(Nc2nc(N)n(C(=O)c3ccccc3)n2)cc1 | > 5 |  | > 5 |  |  | > 1 | > 5 | 
27 | Nc1nc(-c2ccccn2)nn1C(=O)c1ccccc1[N+](=O)[O-] |  |  | > 5 |  | 43 | 1.56 | > 5 | 
28 | Nc1n[nH]c(-c2ccncc2)n1 | > 5 | 1 | > 5 | 5 |  | > 5 | > 5 | 
